Reference: ChEMBL document CHEMBL1132564, “Antitumor benzothiazoles. 7. Synthesis of 2-(4-acylaminophenyl)benzothiazoles and investigations into the role of acetylation in the antitumor activities of the parent amines” (J Med Chem, 1999)

How the values were obtained:
MDA-MB-468 = assay: In vitro antitumor activity against MDA-468 carcinoma cell line.; type: functional, cell-based; settings: Homo sapiens
In short: (§1)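 MTT assay, 7-day format: 250–300 cells/well, adhered 24 h drug-free, then compound 1 pM–100 μM (n = 8), final DMSO <0.25%; RPMI 1640/10% FCS, 37 °C, 5% CO2. MTT added after exposure, 4 h, formazan dissolved in DMSO–glycine (4:1), absorbance 550 nm.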

MCF7 = assay: In vitro antitumor activity against MCF-7 carcinoma cell line.; type: functional, cell-based; settings: Homo sapiens; in short: as §1
NCI [1] = assay: In vitro antitumor activity against carcinoma cell lines by 2-day assay; type: functional, Homo sapiens
In short: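 NCI panel sulforhodamine B assay: line-specific seeding, 24 h drug-free, then five 10-fold dilutions (top 10^-4 M) for 2 days; growth inhibition from protein-stain optical density change; mean log GI50 across panel.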

Homo sapiens = assay: In vitro concentration to reduce colony formation of human tumor xenografts to 30% of the control; type: functional
In short: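 Clonogenic colony-formation assay using cells from 22 human tumor xenografts, tested at 0.1, 1.0 and 10 μg/mL; colony inhibition expressed as T/C, with T/C < 30% scored active; IC70 concentration reported.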

NCI [2] = assay: In vitro antitumor activity against carcinoma cell lines by 6-day assay; type: functional, Homo sapiens
In short: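 NCI 60-cell-line panel, sulforhodamine B protein stain. Seeding density set per line's growth; 24 h drug-free incubation, then test agent at five 10-fold dilutions up to 10^-4 M for 6 days of exposure. Growth inhibition derived from change in protein-stain optical density; log GI50 reported.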

CC(=O)Nc1ccc(-c2nc3ccccc3s2)cc1Cl
IC50 (MDA-MB-468): > 100 nM
IC50 (MCF7): > 10 nM
Mean log GI50 (NCI [1]): -4.54 M

CC(=O)Nc1ccc(-c2nc3ccccc3s2)cc1[N+](=O)[O-]
IC50 (MDA-MB-468): > 1000 nM
IC50 (MCF7): > 1000 nM

CC(=O)Nc1ccc(-c2nc3ccccc3s2)cc1C
IC50 (MDA-MB-468): > 10000 nM
IC50 (MCF7): > 10000 nM
Mean log GI50 (NCI [1]): -4.36 M

c1ccc2sc(-c3ccc4[nH]ncc4c3)nc2c1
IC50 (MDA-MB-468): > 10000 nM
IC50 (MCF7): > 10000 nM

Cc1cc(-c2nc3ccccc3s2)ccc1N
IC50 (MDA-MB-468): < 1 nM
IC50 (MCF7): < 1 nM
Mean IC70 (Homo sapiens): 6.9 µg/mL
Mean log GI50 (NCI [2]): -5.05 M
Mean log GI50 (NCI [1]): -4.61 M

O=C(CCl)Nc1ccc(-c2nc3ccccc3s2)cc1I
IC50 (MDA-MB-468): > 10 nM
IC50 (MCF7): > 10 nM
